In ChEMBL document CHEMBL5321232, “Synthesis and biological evaluation of dual MDM2/XIAP inhibitors based on the tetrahydroquinoline scaffold” (Eur J Med Chem, 2023):
Calls of active or inactive are those of the source. The calls are words filed in the database; no cut-off is given here.

What was measured:
[1] = Antiproliferative activity against human EU-1 cells assessed as inhibition of cell growth incubated for 44 hrs by WST assay; type: functional, cell-based; conditions: EU-1, 44 h
Outline: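 Pediatric ALL-derived EU-1 cells grown in RPMI 1640 with 10% FBS, 2 mmol/L L-glutamine and penicillin/streptomycin at 37 °C, 5% CO2. Compounds given at graded concentrations for 44 h. WST (25 μg/well) then added for a further 4 h. OD read at 450 nm against a 620 nm reference, with cell-free wells for background.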

MDA-MB-231 = assay: Antiproliferative activity against human MDA-MB-231 cells assessed as inhibition of cell growth incubated for 72 hrs by MTS assay; type: functional, cell-based; conditions: MDA-MB-231, 72 h
Outline: (§1)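 Cells seeded at 3,000–8,000 per well according to growth rate and incubated overnight. They were then exposed to compounds over 3 nM–100 μM for 72 h, four replicates per concentration. MTS added, 1.5 h in the dark at 37 °C, absorbance read at 490 nm. IC50 normalized to untreated cells and fitted by nonlinear regression.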

CWR22R [2] = assay: Antiproliferative activity against human 22Rv1 cells assessed as inhibition of cell growth incubated for 72 hrs by MTS assay; type: functional, cell-based; conditions: 22Rv1, 72 h; outline: as §1
A-375 [3] = assay: Inhibition of colony formation in human A-375 cells assessed as reduction in number of clonogenic cells at 1 to 10 uM incubated for 10 days and subsequent media replacement with compound for every 3 days by crystal violet staining based microscopic analysis; type: functional, cell-based; conditions: dose 1-10 µM, time 10.0 day
Outline: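 A375 cells in log phase were seeded at 250 per well and incubated 48 h. They were then treated with 1, 5 or 10 μM for 10 days, with medium ± compound changed every 3 days. Colonies were methanol-fixed, stained with 0.5% crystal violet and counted by microscopy. Colony area expressed versus vehicle (100%) as mean ± SEM of three biological replicates.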

CWR22R [4] = assay: Inhibition of colony formation in human 22Rv1 cells assessed as reduction in number of clonogenic cells incubated for 14 days and subsequent media replacement with compound for every 3 days by crystal violet staining based microscopic analysis; type: functional, cell-based; conditions: dose 1-10 µM, time 14.0 day
Outline: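 22Rv1 cells in log phase were seeded at 2,000 per well and incubated 72 h. They were then treated with 1, 5 or 10 μM for 14 days, with medium ± compound renewed every 3 days. Colonies were fixed in cold methanol, stained with 0.5% crystal violet and counted microscopically. Run in triplicate; area expressed relative to vehicle (100%) as mean ± SEM of three biological replicates.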

EU-1 [5] = assay: Downregulation of MDM2 expression in human EU-1 cells upto 1 uM by Western blot analysis; type: functional, cell-based; conditions: time 8.0 hrs, TDE = time-dependent effect
Outline: (§2)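 EU-1 cells were treated at the doses and times indicated; for caspase-3, caspase-9 and PARP, 1 μM over a time course. Cells were lysed for 30 min in NaCl/Tris pH 8.0/EDTA/NP-40 buffer with protease inhibitors. Equal protein was run on SDS-PAGE and transferred to nitrocellulose. Membranes were blocked in milk, incubated with primary antibodies for 3 h at room temperature and HRP secondary for 1 h, then developed by ECL.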

EU-1 [6] = assay: Downregulation of MDM2 expression in human EU-1 cells incubated for 8 hrs by Western blot analysis; type: functional, cell-based; conditions: dose <= 1.0 µM; outline: as §2
[7] = target: E3 ubiquitin-protein ligase Mdm2 (Homo sapiens) (UniProt Q00987); assay: Inhibition of MDM2 in human EU-1 cells assessed as increase in p53 expression upto 1 uM incubated at 8 hrs by Western blot analysis; type: cell-based; outline: as §2
[8] = target: E3 ubiquitin-protein ligase Mdm2 (Homo sapiens) (UniProt Q00987); assay: Inhibition of MDM2 in human EU-1 cells assessed as increase in p21 expression upto 1 uM incubated at 8 hrs by Western blot analysis; type: cell-based; outline: as §2
[9] = target: E3 ubiquitin-protein ligase Mdm2 (Homo sapiens) (UniProt Q00987); assay: Inhibition of MDM2 in human EU-1 cells assessed as increase in PUMA expression upto 1 uM incubated at 8 hrs by Western blot analysis; type: cell-based; outline: as §2
[10] = target: E3 ubiquitin-protein ligase XIAP (Homo sapiens) (UniProt P98170); assay: Inhibition of XIAP in human EU-1 cells assessed as increase in caspase3 at 1 uM incubated upto 24 hrs by Western blot analysis; type: cell-based; outline: as §2
[11] = target: E3 ubiquitin-protein ligase XIAP (Homo sapiens) (UniProt P98170); assay: Inhibition of XIAP in human EU-1 cells assessed as increase in caspase-9 at 1 uM incubated upto 24 hrs by Western blot analysis; type: cell-based; outline: as §2
[12] = target: E3 ubiquitin-protein ligase XIAP (Homo sapiens) (UniProt P98170); assay: Inhibition of XIAP in human EU-1 cells assessed as increase in PARP at 1 uM incubated upto 24 hrs by Western blot analysis; type: cell-based; outline: as §2
[13] = target: E3 ubiquitin-protein ligase Mdm2 (Homo sapiens) (UniProt Q00987); assay: Inhibition of MDM2 in human 22Rv1 cells assessed as increase in p53 expression upto 10 uM incubated at 24 hrs by Western blot analysis; type: cell-based
Outline: (§3)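 22Rv1 or A375 cells grown to 80% confluence were exposed for 24 h to 1, 5 or 10 μM compound in DMEM. AMG-232 control ran at 100 nM–1 μM. Cells were lysed in RIPA with protease/phosphatase inhibitors, and 30 μg protein was run on SDS-PAGE/PVDF. Membranes were blocked in 5% milk and probed overnight at 4 °C for p53, c-PARP, MDM2 and GAPDH. Bands detected by HRP/ECL.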

[14] = target: E3 ubiquitin-protein ligase Mdm2 (Homo sapiens) (UniProt Q00987); assay: Inhibition of MDM2 in human A-375 cells assessed as increase in p53 expression upto 10 uM incubated at 24 hrs by Western blot analysis; type: cell-based
Outline: as §3, with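 “DMEM.” for “DMEM. AMG-232 control ran at 100 nM–1 μM.”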

[15] = target: E3 ubiquitin-protein ligase Mdm2 (Homo sapiens) (UniProt Q00987); assay: Inhibition of MDM2 in human 22Rv1 cells assessed as increase in PARP expression upto 10 uM incubated at 24 hrs by Western blot analysis; type: cell-based; outline: as §3
[16] = target: E3 ubiquitin-protein ligase Mdm2 (Homo sapiens) (UniProt Q00987); assay: Inhibition of MDM2 in human A-375 cells assessed as increase in PARP expression upto 10 uM incubated at 24 hrs by Western blot analysis; type: cell-based; outline: as §3
CWR22R [17] = assay: Antitumor activity against human 22Rv1 cells xenografted in NOD SCID mouse assessed as inhibition of tumor growth at 60 mg/kg, ip administered for 10 days and measured every 3 days; type: functional, organism-based; conditions: time 10.0 day
Outline: (§4)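 Male humanized NSG mice, 8–9 weeks old, were injected s.c. in the right dorsal flank with 2 million 22Rv1 cells in medium/Matrigel 1:1. After ~14 days (mean tumor ~100 mm3), mice were randomized, n=5/group. Dosing was 60 mg/kg i.p. daily for 10 days in 5% DMSO/65% PEG400/30% saline, or vehicle alone. Caliper volume (a×b2×0.5) and body weight were recorded every 3 days.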

CWR22R [18] = assay: Antitumor activity against human 22Rv1 cells xenografted in NOD SCID mouse at 60 mg/kg, ip administered for 10 days and measured every 3 days; type: functional, organism-based; conditions: time 10.0 day; outline: as §4
[19] = Toxicity in NOD SCID mouse assessed as body weight loss at 60 mg/kg, ip administered for 10 days and measured every 3 days; type: organism-based; conditions: in vivo, 240 h, time 10 day; outline: as §4
CWR22R [20] = assay: Antitumor activity against human 22Rv1 cells xenografted in NOD SCID mouse assessed as decrease in MDM2 expression at 60 mg/kg, ip administered for 10 days by immunostaining analysis; type: functional, organism-based; conditions: time 10.0 day
Outline: (§5)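 Tumors came from 22Rv1 xenografts in male NSG mice dosed i.p. daily for 10 days. Cryosections (10 μm) were fixed in 4% PFA and permeabilized with 0.25% Triton X-100, then blocked with 10% goat serum. Primary antibodies (1:200) against MDM2, cleaved caspase-3, cleaved PARP or CD31 were applied overnight at 4 °C, followed by fluorescent secondaries (1:1,000, 2 h) and a DAPI counterstain. Fluorescence intensity quantified as mean ± SEM.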

CWR22R [21] = assay: Antitumor activity against human 22Rv1 cells xenografted in NOD SCID mouse assessed as increase in cleaved caspase3 expression at 60 mg/kg, ip administered for 10 days by immunostaining analysis; type: functional, organism-based; conditions: time 10.0 day; outline: as §5
CWR22R [22] = assay: Antitumor activity against human 22Rv1 cells xenografted in NOD SCID mouse assessed as increase in cleaved PARP expression at 60 mg/kg, ip administered for 10 days by immunostaining analysis; type: functional, organism-based; conditions: time 10.0 day; outline: as §5
CWR22R [23] = assay: Antitumor activity against human 22Rv1 cells xenografted in NOD SCID mouse assessed as disruption of tumor vasculature at 60 mg/kg, ip administered for 10 days by immunostaining analysis; type: functional, organism-based; conditions: time 10.0 day; outline: as §5
A-375 [24] = assay: Antiproliferative activity against human A-375 cells assessed as inhibition of cell growth incubated for 72 hrs by MTS assay; conditions: A-375, 72 h

E3 ubiquitin-protein ligase Mdm2 (Homo sapiens), sequence (Q00987 whole entry, looked up): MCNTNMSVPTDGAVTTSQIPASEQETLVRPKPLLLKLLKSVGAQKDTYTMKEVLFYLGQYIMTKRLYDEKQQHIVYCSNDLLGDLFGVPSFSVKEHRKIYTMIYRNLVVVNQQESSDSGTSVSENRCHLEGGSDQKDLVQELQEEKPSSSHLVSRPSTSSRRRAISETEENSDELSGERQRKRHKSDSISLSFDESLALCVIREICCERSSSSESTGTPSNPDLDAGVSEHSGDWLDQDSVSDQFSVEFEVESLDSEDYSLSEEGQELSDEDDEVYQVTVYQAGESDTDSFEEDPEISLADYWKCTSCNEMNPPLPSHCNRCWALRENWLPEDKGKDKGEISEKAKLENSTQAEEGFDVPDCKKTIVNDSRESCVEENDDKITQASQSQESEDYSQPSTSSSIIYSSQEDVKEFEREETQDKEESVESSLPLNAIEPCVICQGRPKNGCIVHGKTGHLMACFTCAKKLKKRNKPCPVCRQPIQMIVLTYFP
E3 ubiquitin-protein ligase XIAP (Homo sapiens), sequence (P98170 whole entry): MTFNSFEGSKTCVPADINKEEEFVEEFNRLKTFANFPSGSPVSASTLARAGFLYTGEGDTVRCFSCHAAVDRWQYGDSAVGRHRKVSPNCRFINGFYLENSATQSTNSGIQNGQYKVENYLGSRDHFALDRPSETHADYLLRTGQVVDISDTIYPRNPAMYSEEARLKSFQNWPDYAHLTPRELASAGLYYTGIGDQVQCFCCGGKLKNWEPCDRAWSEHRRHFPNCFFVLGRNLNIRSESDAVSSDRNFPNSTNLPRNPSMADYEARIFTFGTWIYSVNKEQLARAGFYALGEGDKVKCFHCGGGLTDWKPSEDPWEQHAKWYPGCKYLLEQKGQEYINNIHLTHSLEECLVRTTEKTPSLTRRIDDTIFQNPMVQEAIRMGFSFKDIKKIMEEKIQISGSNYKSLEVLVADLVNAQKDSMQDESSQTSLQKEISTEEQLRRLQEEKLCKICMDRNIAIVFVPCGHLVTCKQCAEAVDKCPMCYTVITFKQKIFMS

IC50 (MDA-MB-231): 1500 nM
inhibition [7]: Active
inhibition [8]: Active
inhibition [9]: Active
inhibition [10]: Active
inhibition [11]: Active
inhibition [12]: Active
inhibition [13]: Active
inhibition [14]: Active
inhibition [15]: Active
inhibition [16]: Active
IC50 (A-375 [24]): 1000 nM
Compound: CC(=O)c1cccc(NS(=O)(=O)c2ccc3c(c2)C2OCCC2C(c2ccc(C(=O)C(C)C)cc2)N3)c1 (stereo not given)
IC50 [1]: 200 nM
IC50 (CWR22R [2]): 5300 nM
inhibition (A-375 [3]): Active
inhibition (CWR22R [4]): Dose-Dependent Effect
Activity (EU-1 [5]): Tde
Activity (EU-1 [6]): Dose-Dependent Effect
Activity (CWR22R [17]): Active
Activity (CWR22R [18]): Active
Activity [19]: Non-Toxic
Activity (CWR22R [20]): Active
Activity (CWR22R [21]): Active
Activity (CWR22R [22]): Active
Activity (CWR22R [23]): Active
